# Gli-Sufu antag = antagonists of Gli-Sufu signaling | Sufu-KO-LIGHT fibroblasts, Gli luciferase reporter luminescence | inhibition, % at 5 µM | 340,000 tested, 0.74% active | AID 588413;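 active = inhibition above about 55%, limit read from the data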;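 also: 0% = DMSO-treated cells and 100% = wells with medium but no cells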
# UPR XBP1 act = activators of adaptive arm of unfolded protein response (XBP1). CHO-XBP1 luciferase reporter, IRE1-XBP1 UPR activation, luminescence; percent of tunicamycin response, DMSO as zero. activation, % at 20 µM. 330,000 tested, 0.33% active;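 active = versus positive control, 20 µM dose yields 30% or more activation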;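 also: 100% = tunicamycin at 10 µg/mL and 0% = DMSO only wells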
#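 Material – CHO cell line with stable XBP1 luciferase reporter · Buffer or medium – F12 plus 10% FBS · Compound – single point, 20 µM final compound, 1% DMSO · Schedule – 16-18 h cell attachment at 37 °C, then 6 h compound exposure · Signal – Steady-Glo luminescence read · Benchmarks – high control tunicamycin 10 µg/mL final, low control DMSO vehicle only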
# 697 NFkB inh = lowers PMA/ionomycin-induced NF-kB signal in 697 B cells; 697 B-cell NF-kB luciferase reporter, 16 h; inhibition, % at 4 µM; 330,000 tested, 0.33% active; AID 435022; in the data active = inhibition above about 35%
# UPR CHOP act = activators of apoptotic arm of unfolded protein response (CHOP); 330,000 tested, 0.34% active; AID 449763; CHO-CHOP luciferase reporter, UPR activation, luminescence; percent of tunicamycin response over DMSO baseline; activation, % at 10 µM;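 active = at 10 µM dose, activation of 40% or more, normalized to positive control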;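 also: 100% = tunicamycin at 10 µg/mL and 0% = DMSO alone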
#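 Evaluation: % reporter activation, DMSO baseline versus tunicamycin full activation; System: CHO-CHOP luciferase reporter cell line; Input: 500 cells/well; Incubation: 6 h compound treatment, 37 °C; Measured by: Steady-Glo luciferase luminescence; Dosing: one dose, 10 µM in 0.5% DMSO; Buffer or medium: F12 medium, 10% FBS; Benchmarks: positive tunicamycin 10 µg/mL, negative DMSO alone.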
# CHOP inh = inhibitors of CHOP induction in ER stress response. CHO-K1 CHOP-promoter luciferase, tunicamycin-induced, 15-18 h. inhibition, % at 10 µM. 220,000 tested, 3.8% active. AID 2732;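 active = compounds that reduced the stress-induced luciferase reporter signal by more than about 70% of percent inhibition, limit read from the data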;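 also: 0% = tunicamycin plus vehicle and 100% = wells without tunicamycin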
# Jurkat NFkB inh = lowers PMA/ionomycin-induced NF-kB signal in Jurkat cells | inhibition, % at 4 µM | PMA/ionomycin-induced NF-kB luciferase reporter, luminescence | 330,000 tested, 0.53% active; in the data active = inhibition above about 50%
# Gli-Sufu confirm = confirmation of Gli-SUFU pathway antagonists | shares compounds with Gli-Sufu antag | 2,500 tested, 40% active | Sufu-KO-LIGHT cells, Gli luciferase reporter, luminescence | inhibition, % at 5 µM;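 active = mean inhibition at 5 µM reaching about 45%, limit read from the data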;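 also: plate controls were DMSO-treated cells for no effect and wells lacking cells for full effect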
# SufuKO cytotox = cytotoxic in Gli-SUFU antagonist counter-screen. shares compounds with Gli-Sufu antag. Sufu-KO-LIGHT cells cytotoxicity, ATP luminescence. cytotoxicity, % at 5 µM. 2,500 tested, 32% active. AID 651994;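 active = mean cytotoxicity at 5 µM above about 25%, limit read from the data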;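 also: cells exposed to compound overnight for roughly 16 to 18 hours; plate controls were DMSO wells with cells for no effect and medium without cells for full effect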
# Wnt3a cs = Wnt3a reporter inhibition counter-screen. AID 651995. Wnt-LIGHT cells, Wnt3a-driven luciferase reporter, luminescence. shares compounds with Gli-Sufu antag. 2,500 tested, 20% active. inhibition, % at 6.25 µM;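 active = mean inhibition above about 25%, limit read from the data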
# An asterisk follows results filed as active; nt = no result shown. Only some compounds are listed: those with a hit (about 3.9% of all), similar ones and a draw of the others.
SMILES,Gli-Sufu antag,UPR XBP1 act,697 NFkB inh,UPR CHOP act,CHOP inh,Jurkat NFkB inh,Gli-Sufu confirm,SufuKO cytotox,Wnt3a cs
COc1ccc(CCNC(=O)CCNC(=O)c2ccco2)cc1,71.7*,-2.2,0.0,2.0,nt,11.5,14.3,28.1*,-3.1
O=c1c2ccccc2c2ccccc2c(=O)n1Cc1cccnc1,59.0*,-0.1,8.4,-0.8,28.7,-2.3,7.3,11.1,-6.1
COc1ccc(NS(=O)(=O)c2ccc(N/N=C(\C)c3ccncc3)c([N+](=O)[O-])c2)cc1,66.0*,-1.9,-69.0,0.6,62.1,27.0,65.8*,24.9,34.5*
CCOC(=O)CN1C(=O)/C(=C2\SC(=S)N(NC(=O)c3cccnc3)C2=O)c2ccccc21,5.2,-4.6,3.0,1.2,nt,7.7,nt,nt,nt
CC(C)(C)CC(=O)Nc1cc(S(=O)(=O)N2CCCCCC2)ccc1Cl,59.7*,-1.4,11.1,1.3,-4.7,11.0,17.5,5.3,-20.2
CCCCCc1nc2c(=O)n(C)c3ccccc3c2o1,76.4*,3.4,-14.7,5.2,16.0,-5.4,2.7,5.3,-51.6
COc1ccc(-n2ncc3c(N4CCN(c5cccc(C)c5C)CC4)ncnc32)cc1,4.1,0.3,-1.6,1.5,nt,10.0,nt,nt,nt
CCN(CC)CCN1C(=O)c2oc3ccccc3c(=O)c2C1c1ccc(C)cc1 (stereo not drawn),80.0*,-4.8,-31.2,-2.0,20.5,-4.9,21.9,-6.0,-22.1
CC1CCC(C(C)C)C(OCC(O)CN2CCOCC2)C1 (stereo not drawn),54.0,0.5,2.9,-1.6,44.9,31.2,11.0,4.2,-18.3
CCOc1ccc(Cl)cc1CNc1nnnn1C,51.2,-0.8,2.0,-0.3,2.5,-9.8,15.8,15.1,-1.4
CC1Sc2n(c3ccccc3[n+]2C)N=C1c1ccccc1 (stereo not drawn),59.4*,2.4,-50.8,2.0,-5.8,24.2,74.9*,27.0*,12.1
CCOC(=O)N1CCN(C(=O)CN(C)S(=O)(=O)c2ccc(F)cc2)CC1,-16.7,6.3,10.2,-0.6,nt,13.9,nt,nt,nt
C(=NN1CCCCCC1)c1ccc2ccccc2n1,68.4*,nt,nt,nt,nt,nt,88.7*,73.0*,106.3*
Cc1cc(C)c(S(=O)(=O)N2CCN(C(=O)c3c(C)nn(-c4ccccc4)c3Cl)CC2)c(C)c1,97.5*,nt,nt,nt,nt,nt,31.6,19.4,-0.4
CC(C)COc1ccc(C(=O)NNC(=O)c2ccc(=O)[nH]c2)cc1,3.1,-1.5,3.5,-0.9,nt,-4.9,nt,nt,nt
O=C(NC1CCCc2ccccc21)C1CCCC1 (stereo not drawn),-15.4,-2.4,6.7,-0.8,nt,1.2,nt,nt,nt
CCN(CC)S(=O)(=O)c1ccc(NC(=O)c2cc(-c3ccccc3)nc3ccccc23)cc1,-14.0,-1.6,-17.8,0.0,37.9,4.6,nt,nt,nt
CNC(=S)N/N=C(\C)c1ccc(N2CCOCC2)cc1,67.5*,nt,nt,nt,-20.6,nt,-18.1,6.5,-67.9
COC(=O)CCSc1cc(NCCOC(C)=O)c([N+](=O)[O-])c2nonc12,-0.2,-1.8,16.6,-1.5,-11.1,-7.6,nt,nt,nt
COc1ccc(-n2c(-c3ccc(Cl)cc3)c[n+]3c2CCCCC3)cc1,nt,0.0,-22.3,-1.9,24.1,7.1,nt,nt,nt
Cc1cccc(C)c1NC(=O)CSc1nnnn1C,57.0*,3.2,17.7,-1.4,42.2,8.0,16.6,6.8,-11.6
Cc1ccccc1OCc1nc2ccccc2c(=O)n1/N=C/c1ccco1,93.4*,1.5,-20.4,1.0,10.0,-25.9,11.7,25.8*,-45.1
c1ccc(Nc2nc(N3CCCC3)nc(N3CCOCC3)n2)cc1,-0.2,1.8,17.2,-2.7,nt,4.7,nt,nt,nt
COc1ccccc1NC(=O)CN(c1ccc(C)cc1)S(=O)(=O)c1c(C)n[nH]c1C,55.7*,1.4,-6.0,2.8,10.6,-2.9,19.7,5.0,-25.1
CC(=O)NC1=CC(=C[N+](=O)[O-])C=C1O,-4.6,nt,nt,nt,nt,nt,nt,nt,nt
SMILES,Gli-Sufu antag,UPR XBP1 act,697 NFkB inh,UPR CHOP act,CHOP inh,Jurkat NFkB inh,Gli-Sufu confirm,SufuKO cytotox,Wnt3a cs
Cc1ccc(-c2nc(-c3ccccc3)no2)c(Cl)c1,67.4*,-9.2,-168.1,-9.5,59.5,-62.2,68.9*,79.5*,102.5*
COC(=O)[C@@H](NC(=O)N1CCN(C(=O)C2COc3ccccc3O2)CC1)C(C)C (stereo partly drawn),-6.4,-5.6,3.4,1.2,nt,13.7,nt,nt,nt
O=C(c1cc(COc2ccc3ncccc3c2)on1)N1CCCC1,36.3,-4.5,-47.1,2.0,nt,13.2,nt,nt,nt
Cc1ccc2oc(=O)c3cnn(CC(=O)NC4CCC(C)CC4)c3c2c1 (stereo not drawn),53.7,-3.3,7.2,-1.0,31.4,6.1,21.2,17.4,-18.2
CCn1ccnc1CN(C)Cc1cn(-c2cccc(C)c2)nc1-c1cccc(F)c1,22.1,-2.3,8.8,3.2,9.0,-11.7,nt,nt,nt
O=[N+]([O-])c1cc(/C=N/N/C(=N/c2ccccn2)c2ccccn2)ccc1O,79.2*,0.5,-51.9,4.7,61.0,-28.1,24.3,26.7*,-36.9
COc1cc(CNC[C@H]2O[C@@H](n3cnc(C(N)=O)n3)[C@H](O)[C@@H]2O)ccc1OCc1cccc(Cl)c1,-9.2,nt,nt,nt,nt,nt,nt,nt,nt
Cc1ccc(C(=O)ONc2ccc(N=O)cc2)cc1,65.5*,-4.0,-6.6,4.8,18.6,6.0,7.0,3.7,-7.9
CCC(C)n1cnc2c(c1=O)c1nc3ccccc3nc1n2Cc1ccc2c(c1)OCO2 (stereo not drawn),nt,nt,nt,nt,29.8,nt,nt,nt,nt
O=[N+]([O-])c1ccc(NC(=S)NCCc2ccccc2)cc1,21.3,2.5,-1.1,0.8,46.2,5.0,nt,nt,nt
Cc1cc(CNC(=O)c2ccc3oc(C(C)C)nc3c2)nn1C,-2.3,0.2,-9.2,1.6,nt,3.7,nt,nt,nt
Brc1ccc(CSc2nnc(-c3ccccn3)n2Cc2ccco2)cc1,-2.6,6.5,-32.2,-0.6,46.8,41.6,nt,nt,nt
COc1ccc(CC(=O)N2CCN(S(=O)(=O)c3cc(Cl)ccc3Cl)CC2)cc1,-11.6,-0.5,13.1,-1.1,nt,-2.0,nt,nt,nt
COc1ccccc1NC(=O)c1ccc(Br)o1,-18.6,-2.1,12.4,0.4,-21.9,3.6,nt,nt,nt
Cc1c(C(=O)O)sc(S(=O)(=O)N2CCN(C(=O)Cc3ccc(F)cc3)CC2)c1C(=O)O,12.2,2.8,12.9,0.1,nt,-8.6,nt,nt,nt
